# Reference: ChEMBL document CHEMBL5096186, “Design, Synthesis, and Biological Evaluation of Novel Pyrimido[4,5-b]indole Derivatives Against Gram-Negative Multidrug-Resistant Pathogens” (J Med Chem, 2021)
# Tests used:
# Staphylococcus aureus = experiment: Antibacterial activity against methicillin-sensitive Staphylococcus aureus strains 15 1 to 4 assessed as reduction in bacterial growth incubated for 18 to 20 hrs by CLSI based microdilution method; format: functional; conditions: time 18-20 hrs
# In short: (§1)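 Broth microdilution per CLSI. Compounds dissolved in DMSO (levofloxacin and meropenem in water) as 64 μg/mL stock, then serial twofold dilutions in broth giving 64 to 0.008 μg/mL. […] Clinical isolates tested as several strains per group; racemic GP-1 served as positive control; values given as MIC ranges.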
# [1] = test system: Staphylococcus epidermidis; experiment: Antibacterial activity against methicillin-sensitive Staphylococcus epidermidis strains 15 1 to 4 assessed as reduction in bacterial growth incubated for 18 to 20 hrs by CLSI based microdilution method; format: functional; conditions: time 18-20 hrs; in short: as §1
# Escherichia coli [2] = experiment: Antibacterial activity against ESBL-producing Escherichia coli ATCC 35218 strains 15 1 to 3 assessed as reduction in bacterial growth incubated for 18 to 20 hrs by CLSI based microdilution method; format: functional; conditions: time 18-20 hrs
# In short: (§2)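 CLSI broth microdilution. Compounds in DMSO (levofloxacin and meropenem in water), serial twofold dilutions in broth, 64 to 0.008 μg/mL. […] Results reported as MIC ranges across strains.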
# Escherichia coli [3] = experiment: Antibacterial activity against Escherichia coli ATCC 35218 strains 15 1 to 3 assessed as reduction in bacterial growth incubated for 18 to 20 hrs by CLSI based microdilution method; format: functional; conditions: time 18-20 hrs; in short: as §2
# Pseudomonas aeruginosa [4] = experiment: Antibacterial activity against multidrug resistant Pseudomonas aeruginosa strains 15 1 to 3 assessed as reduction in bacterial growth incubated for 18 to 20 hrs by CLSI based microdilution method; format: functional; conditions: time 18-20 hrs; in short: as §1
# [5] = target: hERG (KCNH2) potassium channel (Homo sapiens, UniProt Q12809); experiment: Inhibition of hERG potassium channel assessed as maximum inhibition rate at 40 uM at -80 mV holding potential incubated for 120 seconds by whole cell-automated voltage clamp analysis assay relative to control; format: toxicity; conditions: time 120 sec
# Sequence of hERG (KCNH2) potassium channel (Q12809 whole entry): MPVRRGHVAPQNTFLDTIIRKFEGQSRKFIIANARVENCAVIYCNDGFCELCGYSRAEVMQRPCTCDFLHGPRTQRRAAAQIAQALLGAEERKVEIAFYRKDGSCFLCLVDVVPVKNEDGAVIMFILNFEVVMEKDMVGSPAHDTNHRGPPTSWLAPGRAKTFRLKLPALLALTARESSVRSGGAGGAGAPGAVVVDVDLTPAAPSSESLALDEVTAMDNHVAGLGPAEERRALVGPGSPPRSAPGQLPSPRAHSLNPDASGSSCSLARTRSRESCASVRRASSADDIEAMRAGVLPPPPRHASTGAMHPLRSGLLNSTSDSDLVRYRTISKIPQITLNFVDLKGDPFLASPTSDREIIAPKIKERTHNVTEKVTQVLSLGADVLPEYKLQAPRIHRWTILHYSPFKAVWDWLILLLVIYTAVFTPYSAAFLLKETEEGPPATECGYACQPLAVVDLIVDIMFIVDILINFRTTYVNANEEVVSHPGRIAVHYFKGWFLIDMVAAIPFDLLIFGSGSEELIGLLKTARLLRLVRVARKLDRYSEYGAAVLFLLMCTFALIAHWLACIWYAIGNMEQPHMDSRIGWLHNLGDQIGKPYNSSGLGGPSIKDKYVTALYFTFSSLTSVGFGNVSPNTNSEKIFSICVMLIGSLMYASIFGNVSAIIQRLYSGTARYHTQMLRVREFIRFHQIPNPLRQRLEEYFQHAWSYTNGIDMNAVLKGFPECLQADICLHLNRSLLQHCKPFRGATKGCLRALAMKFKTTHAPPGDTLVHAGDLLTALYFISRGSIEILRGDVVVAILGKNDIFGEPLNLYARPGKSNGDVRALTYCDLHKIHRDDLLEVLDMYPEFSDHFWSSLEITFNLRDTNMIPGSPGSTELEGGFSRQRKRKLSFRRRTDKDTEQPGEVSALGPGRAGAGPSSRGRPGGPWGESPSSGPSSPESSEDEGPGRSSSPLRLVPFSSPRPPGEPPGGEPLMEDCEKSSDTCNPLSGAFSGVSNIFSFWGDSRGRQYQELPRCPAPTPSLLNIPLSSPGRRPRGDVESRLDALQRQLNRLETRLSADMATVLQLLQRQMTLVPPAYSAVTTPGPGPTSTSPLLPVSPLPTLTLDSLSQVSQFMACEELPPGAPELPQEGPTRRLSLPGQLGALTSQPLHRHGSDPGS
# In short: (§3)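 Automated whole-cell patch clamp, holding potential −80 mV. Voltage protocol applied every 20 s. Baseline set with external solution containing 0.1% DMSO and stabilised 3 min. Compound applied until steady state, at least 3 min, then washout. Maximum tested concentration 40 μM, or 3 μM for cisapride as positive control.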
# [6] = target: Voltage-gated inwardly rectifying potassium channel KCNH2 (Homo sapiens, UniProt Q12809); experiment: Inhibition of hERG potassium channel assessed as […] at -80 mV holding potential incubated for 120 seconds by whole cell-automated voltage clamp analysis assay; format: toxicity; in short: as §3
# Sequence of Voltage-gated inwardly rectifying potassium channel KCNH2 (Q12809 whole entry): as above
# Escherichia coli [7] = experiment: Antibacterial activity against ESBL-producing multidrug resistant Escherichia coli assessed as reduction in bacterial growth incubated for 18 to 20 hrs by CLSI based microdilution method; format: functional; conditions: time 18-20 hrs; in short: as §1
# Escherichia coli [8] = experiment: Antibacterial activity against multidrug resistant wild type Escherichia coli ATCC BAA-2340 assessed as reduction in bacterial growth incubated for 18 to 20 hrs by CLSI based microdilution method; format: functional; conditions: time 18-20 hrs; in short: as §1
# Escherichia coli [9] = experiment: Antibacterial activity against multidrug resistant wild type Escherichia coli NCTC 13353 assessed as reduction in bacterial growth incubated for 18 to 20 hrs by CLSI based microdilution method; format: functional; conditions: time 18-20 hrs; in short: as §1
# Klebsiella pneumoniae [10] = experiment: Antibacterial activity against KPC2-producing multidrug resistant Klebsiella pneumoniae assessed as reduction in bacterial growth incubated for 18 to 20 hrs by CLSI based microdilution method; format: functional; conditions: time 18-20 hrs; in short: as §1
# Klebsiella pneumoniae [11] = experiment: Antibacterial activity agains wild type Klebsiella pneumoniae ATCC BAA-1705 assessed as reduction in bacterial growth incubated for 18 to 20 hrs by CLSI based microdilution method; format: functional; conditions: time 18-20 hrs; in short: as §2
# Klebsiella pneumoniae [12] = experiment: Antibacterial activity agains wild type Klebsiella pneumoniae ATCC BAA-2470 assessed as reduction in bacterial growth incubated for 18 to 20 hrs by CLSI based microdilution method; format: functional; conditions: time 18-20 hrs; in short: as §1
# Acinetobacter baumannii [13] = experiment: Antibacterial activity agains OXA23-producing multidrug resistant Acinetobacter baumannii assessed as reduction in bacterial growth incubated for 18 to 20 hrs by CLSI based microdilution method; format: functional; conditions: time 18-20 hrs; in short: as §1
# Acinetobacter baumannii [14] = experiment: Antibacterial activity against wild type Acinetobacter baumannii NCTC 13304 assessed as reduction in bacterial growth incubated for 18 to 20 hrs by CLSI based microdilution method; format: functional; conditions: time 18-20 hrs; in short: as §1
# Pseudomonas aeruginosa [15] = experiment: Antibacterial activity against IMP4-producing multidrug resistant Pseudomonas aeruginosa assessed as reduction in bacterial growth incubated for 18 to 20 hrs by CLSI based microdilution method; format: functional; conditions: time 18-20 hrs; in short: as §1
# Pseudomonas aeruginosa [16] = experiment: Antibacterial activity against wild type Pseudomonas aeruginosa ATCC 27853 assessed as reduction in bacterial growth incubated for 18 to 20 hrs by CLSI based microdilution method; format: functional; conditions: time 18-20 hrs; in short: as §2
# [17] = Metabolic stability in rat liver microsome assessed as elimination half life at 0.1 uM in presence of NADPH incubated upto 60 mins by LC-MS/MS analysis; format: ADME; conditions: liver microsomes, read-out: beta t1/2
# In short: (§4)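 Compound at 0.1 μM final, in 0.01% DMSO with 0.005% BSA. Incubated with rat or human liver microsomes at 0.33 mg/mL in 0.1 M Tris-HCl, pH 7.4, with 5 mM MgCl₂ and 1 mM NADPH, at 37 °C. Samples at 0, 7, 17, 30 and 60 min quenched with cold methanol and analysed by LC-MS/MS. Half-life, Cl_int and MF% derived as previously described.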
# [18] = Metabolic stability in human liver microsome assessed as elimination half life at 0.1 uM in presence of NADPH incubated upto 60 mins by LC-MS/MS analysis; format: ADME; conditions: liver microsomes, read-out: beta t1/2; in short: as §4
# [19] = Metabolic stability in rat liver microsome assessed as intrinsic clearance at 0.1 uM in presence of NADPH incubated upto 60 mins by LC-MS/MS analysis; format: ADME; conditions: microsomes, 1 h; in short: as §4
# [20] = Metabolic stability in human liver microsome assessed as intrinsic clearance at 0.1 uM in presence of NADPH incubated upto 60 mins by LC-MS/MS analysis; format: ADME; conditions: microsomes, 1 h; in short: as §4
# [21] = Metabolic stability in rat liver microsome assessed as metabolic bioavailability at 0.1 uM in presence of NADPH incubated upto 60 mins by LC-MS/MS analysis; format: ADME; conditions: liver microsomes; in short: as §4
# [22] = Metabolic stability in human liver microsome assessed as metabolic bioavailability at 0.1 uM in presence of NADPH incubated upto 60 mins by LC-MS/MS analysis; format: ADME; conditions: liver microsomes; in short: as §4
# [23] = AUC (0 to infinity) in Sprague-Dawley rat at 4 mg/kg, iv measured upto 24 hrs by LC-MS/MS analysis; format: ADME, organism-based; set-up: time < 24 hrs, dose 4 mg/kg, route iv; conditions: in vivo
# In short: (§5)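 Male Sprague-Dawley rats, n = 3 per group, single intravenous dose. For 4 mg/kg: 180–280 g rats, vehicle 5% DMSO + 5% EtOH + 40% PEG300 + 50% saline, blood from the retrobulbar vein at 0.05–24 h. For 5 and 20 mg/kg: 180–300 g rats, vehicle 5% DMSO + 5% solutol + 90% saline, sampled at 0.083–24 h. Plasma quantified by LC/MS/MS. Parameters from mean plasma concentration by noncompartmental analysis; values are mean ± standard deviation.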
# [24] = Elimination half life in Sprague-Dawley rat at 4 mg/kg, iv measured upto 24 hrs by LC-MS/MS analysis; format: ADME, organism-based; conditions: in vivo, read-out: beta t1/2 (converted); in short: as §5
# [25] = MRT in Sprague-Dawley rat at 4 mg/kg, iv measured upto 24 hrs by LC-MS/MS analysis; format: ADME, organism-based; conditions: in vivo; in short: as §5
# [26] = Clearance in Sprague-Dawley rat at 4 mg/kg, iv measured upto 24 hrs by LC-MS/MS analysis; format: ADME, organism-based; conditions: in vivo; in short: as §5
# [27] = Volume of distribution at the steady state in Sprague-Dawley rat at 4 mg/kg, iv measured upto 24 hrs by LC-MS/MS analysis; format: ADME, organism-based; conditions: in vivo, read-out: Vdss; in short: as §5
SMILES,MIC (Staphylococcus aureus),MIC [1],MIC (Escherichia coli [2]),MIC (Escherichia coli [3]),MIC (Pseudomonas aeruginosa [4]),"inhibition at 2 min, 40 µM [5]",IC50 [6],MIC (Escherichia coli [7]),MIC (Escherichia coli [8]),MIC (Escherichia coli [9]),MIC (Klebsiella pneumoniae [10]),MIC (Klebsiella pneumoniae [11]),MIC (Klebsiella pneumoniae [12]),MIC (Acinetobacter baumannii [13]),MIC (Acinetobacter baumannii [14]),MIC (Pseudomonas aeruginosa [15]),MIC (Pseudomonas aeruginosa [16]),half-life at 0.1 µM [17],half-life at 0.1 µM [18],CLH [19],also measured
CNc1cc(F)cc2c1[nH]c1nc(Oc3cnc(C)nc3)nc(N3CC(=CC(C)N)C3)c12 (stereo unspecified),< 0.008 µg/mL,< 0.008 µg/mL,0.125 µg/mL,0.06 µg/mL,0.5 µg/mL,32.3%,> 40 µM,1 µg/mL,1 µg/mL,0.5 µg/mL,4 µg/mL,8 µg/mL,4 µg/mL,0.5 µg/mL,0.5 µg/mL,8 µg/mL,4 µg/mL,0.2 h,1.78 h,180.9 mL/min/g,"CLH [20]: 19.6 mL/min/g; Fh at 1 h, 0.1 µM [21]: 19.7%; Fh at 1 h, 0.1 µM [22]: 50%; AUC(0-inf) [23]: 836 ng·h/mL; half-life [24]: 9 h; MRT [25]: 6.8 h; clearance [26]: 81.5 mL/min/kg; Vd [27]: 33.4 L/kg"
CCC(CN)=C1CN(c2nc(Oc3cnc(C(C)O)nc3)nc3[nH]c4c(NC)cc(F)cc4c23)C1 (stereo unspecified),< 0.008 µg/mL,< 0.008 µg/mL,0.5 µg/mL,0.25 µg/mL,16 µg/mL,36%,> 40 µM,0.5 µg/mL,1 µg/mL,0.5 µg/mL,4 µg/mL,8 µg/mL,2 µg/mL,0.5 µg/mL,0.5 µg/mL,> 8 µg/mL,4 µg/mL,0.253 h,0.912 h,138.4 mL/min/g,"CLH [20]: 38.4 mL/min/g; Fh at 1 h, 0.1 µM [21]: 24.3%; Fh at 1 h, 0.1 µM [22]: 33.8%; AUC(0-inf) [23]: 983 ng·h/mL; half-life [24]: 2.7 h; MRT [25]: 2.1 h; clearance [26]: 71.5 mL/min/kg; Vd [27]: 9.3 L/kg"
